From ChEMBL document CHEMBL2046409, “Design and synthesis of active site inhibitors of the human farnesyl pyrophosphate synthase: apoptosis and inhibition of ERK phosphorylation in multiple myeloma cells” (J Med Chem, 2012)
Values belong to the compound of their own block, whether it stands above or below them. The source made the active and inactive calls. The rule behind the calls is not given here.

Key:
[1] = Antiproliferative activity against human JJN-3 after 72 hrs by MTT assay; type: functional; settings: JJN-3, 72 h
[2] = Antiproliferative activity against human […] after 72 hrs by MTT assay; type: functional
Method in brief: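 Cells seeded at 10,000/well and rested 2 h, then given compound diluted in culture medium as a half-log series spanning 100 nM–333 μM. Incubated 72 h at 37 °C in 5% CO2. MTT read at OD490.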

[3] = Antiproliferative activity against human KMS-28PE after 72 hrs by MTT assay; type: functional
[4] = target: T1, Farnesyl pyrophosphate synthase (Homo sapiens, UniProt P14324); assay: Inhibition of human FPPS using […] as substrate incubated for 30 mins prior to substrate addition measured after 20 mins by scintillation counting
T1 sequence (P14324 whole entry): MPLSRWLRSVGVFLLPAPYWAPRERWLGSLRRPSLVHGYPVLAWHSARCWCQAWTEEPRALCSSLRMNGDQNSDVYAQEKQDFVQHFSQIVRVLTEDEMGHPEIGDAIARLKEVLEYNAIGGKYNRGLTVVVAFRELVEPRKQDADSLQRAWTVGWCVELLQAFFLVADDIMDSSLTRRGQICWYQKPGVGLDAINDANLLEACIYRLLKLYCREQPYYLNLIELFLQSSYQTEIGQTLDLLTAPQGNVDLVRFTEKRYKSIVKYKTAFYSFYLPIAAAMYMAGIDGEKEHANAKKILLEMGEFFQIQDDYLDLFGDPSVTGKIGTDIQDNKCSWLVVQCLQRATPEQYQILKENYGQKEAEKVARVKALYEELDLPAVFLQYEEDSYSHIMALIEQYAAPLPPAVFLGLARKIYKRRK

[5] = target: T1, Farnesyl pyrophosphate synthase; assay: Inhibition of human recombinant N-terminal-His6 tagged FPPS expressed in Escherichia coli BL21 using [14C]IPP and GPP as substrate incubated for 10 mins prior to substrate addition measured after 10 mins by scintillation counting
[6] = target: T1, Farnesyl pyrophosphate synthase; assay: Inhibition of human recombinant N-terminal-His6 tagged FPPS expressed in Escherichia coli BL21 using [3H]IPP and GPP as substrate measured after 20 mins by liquid scintillation counting
[7] = Induction of apoptosis in human KMS-28PE cells assessed as viable cells at 1 uM after 48 hrs by AnnexinV/7AAD staining-based flow cytometric assay (reference value: 93%); type: functional; settings: read-out: Activity
[8] = Induction of apoptosis in human KMS-28PE cells assessed as viable cells at 100 uM after 48 hrs by AnnexinV/7AAD staining-based flow cytometric assay (reference value: 93%); type: functional; settings: read-out: Activity
[9] = Induction of apoptosis in human KMS-28PE cells assessed as early apoptotic cells at 1 uM after 48 hrs by AnnexinV/7AAD staining-based flow cytometric assay (reference value: 1.44%); type: functional
[10] = Induction of apoptosis in human KMS-28PE cells assessed as early apoptotic cells at 100 uM after 48 hrs by AnnexinV/7AAD staining-based flow cytometric assay (reference value: 1.44%); type: functional
[11] = Induction of apoptosis in human KMS-28PE cells assessed as late apoptotic cells at 1 uM after 48 hrs by AnnexinV/7AAD staining-based flow cytometric assay (reference value: 5.18%); type: functional
[12] = Induction of apoptosis in human KMS-28PE cells assessed as late apoptotic cells at 100 uM after 48 hrs by AnnexinV/7AAD staining-based flow cytometric assay (reference value: 5.18%); type: functional
[13] = Induction of apoptosis in human KMS-28PE cells assessed as necrotic cells at 1 uM after 48 hrs by AnnexinV/7AAD staining-based flow cytometric assay (reference value: 0.36%); type: functional
[14] = Induction of apoptosis in human KMS-28PE cells assessed as necrotic cells at 100 uM after 48 hrs by AnnexinV/7AAD staining-based flow cytometric assay (reference value: 0.36%); type: functional
[15] = target: T2, Farnesyl pyrophosphate synthase (Homo sapiens) (UniProt P14324); assay: Inhibition of FPPS in human RPMI8226 cells assessed as inhibition of Ras-mediated ERK phosphorylation at 100 uM up to 20 mins by Western blot analysis; type: cell-based; settings: RPMI-8226
T2 sequence (whole entry): T1 sequence (P14324 whole entry)
Method in brief: (§1)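 RPMI8226 cells serum-starved overnight, then stimulated with 10% FBS with or without 100 μM inhibitor for 0 (starved only), 10 and 20 min. Washed in ice-cold PBS/BSA and lysed in Triton/deoxycholate buffer with protease inhibitors. ERK and pERK detected by Western blot with HRP secondary antibodies and ECL chemiluminescence.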

[16] = test system: RPMI-8226; assay: Inhibition of ERK protein expression level in human RPMI8226 cells at 100 uM up to 20 mins by Western blot analysis; type: functional, cell-based; method in brief: as §1

Structure (SMILES): O=P(O)(O)C(O)(Cn1ccnc1)P(=O)(O)O [ZOLEDRONIC ACID]
EC50 [1]: 9400 nM | EC50 [2]: 10500 nM | EC50 [3]: 6400 nM

Structure (SMILES): O=P(O)(O)C(O)(Cc1cccnc1)P(=O)(O)O [RISEDRONIC ACID]
EC50 [1]: 10000 nM | EC50 [3]: 10600 nM

Structure (SMILES): CCCCCCCCCCOc1ccc[n+](CC(P(=O)([O-])O)P(=O)(O)O)c1 (stereo not drawn)
IC50 [4]: 100 nM

Structure (SMILES): O=P(O)(O)C(F)(Cc1cncc(-c2ccccc2)c1)P(=O)(O)O
IC50 [5]: 115 nM

Structure (SMILES): O=P(O)(O)C(Nc1cc(-c2ccc3[nH]ncc3c2)ccn1)P(=O)(O)O
IC50 [5]: 430 nM

Structure (SMILES): O=P(O)(O)C(F)(Cc1cncc(-c2ccc3[nH]ncc3c2)c1)P(=O)(O)O
IC50 [5]: 520 nM

Structure (SMILES): CC(C)=CCC/C(C)=C/CC(C/C=C(\C)CCC=C(C)C)(P(=O)(O)O)P(=O)(O)O [DIGERANYL BISPHOSPHONATE]
IC50 [5]: > 10000 nM

Second part, led by results:

IC50 [5]: 35 nM
Structure (SMILES): Cc1ccc(-c2ccnc(NC(P(=O)(O)O)P(=O)(O)O)c2)cc1

IC50 [5]: 35 nM | IC50 [6]: 2090 nM
Structure (SMILES): O=P(O)(O)C(Nc1cc(-c2ccc(OC3CCC3)cc2)ccn1)P(=O)(O)O

IC50 [5]: 32 nM | IC50 [6]: 785 nM | inhibition [15]: Active
Structure (SMILES): O=P(O)(O)C(Nc1cc(-c2ccc(OC3CCCC3)cc2)ccn1)P(=O)(O)O
EC50 [1]: 8600 nM | EC50 [2]: 3600 nM | EC50 [3]: 3200 nM | viability at 1 µM [7]: 91.8% | viability at 100 µM [8]: 84.8% | Activity [9]: 1.81% | Activity [10]: 5.64% | Activity [11]: 5.94% | Activity [12]: 9.15% | Activity [13]: 0.4% | Activity [14]: 0.46% | inhibition [16]: inactive
